Laboratory results taken from ChEMBL document CHEMBL1157861, “Phosphaisocoumarins as a new class of potent inhibitors for pancreatic cholesterol esterase” (Eur J Med Chem, 2010).
The source made the active and inactive calls. The rule behind the calls is not given here.

Legend:
[1] = Inhibition of pig pancreatic cholesterol esterase assessed as p-nitrophenylbutyrate hydrolysis at 100 uM after 1 min; design: species or system Sus scrofa
How it was run: (§1)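 Porcine pancreatic CEase (0.0125 mU) is pre-incubated for 1 min with varied inhibitor concentrations in 0.1 M sodium phosphate, pH 7.04, with 0.1 M NaCl. PNPB (0.1 mM) is then added and hydrolysis is followed by A405 for 1 min. Compounds are also checked at one fixed top concentration. Each concentration is run in triplicate and averaged.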

[2] = Inhibition of pig pancreatic cholesterol esterase assessed as p-nitrophenylbutyrate hydrolysis after 1 min; design: species or system Sus scrofa; how it was run: as §1
Sus scrofa [3] = species on record: Sus scrofa; test: Reversible inhibition of pig pancreatic cholesterol after 6 hrs absence of p-nitrophenylbutyrate
How it was run: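 CEase and excess inhibitor are incubated without substrate in sodium phosphate buffer, pH 7.04, with 5% acetonitrile by volume, at 25 °C for up to 6 h. Samples are checked periodically by TLC.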

Sus scrofa [4] = species on record: Sus scrofa; test: Reversible inhibition of pig pancreatic cholesterol esterase assessed as p-nitrophenylbutyrate hydrolysis after 1 min
[5] = Competitive inhibition of pig pancreatic cholesterol esterase assessed as p-nitrophenylbutyrate hydrolysis after 1 min by Lineweaver-Burke plot analysis; design: species or system Sus scrofa
How it was run: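 For kinetics, CEase (0.0125 mU) is pre-incubated 1 min with inhibitor in sodium phosphate buffer. PNPB is then added at 0.07–0.3 mM and the A405 change is followed for 1 min at each substrate level. Mechanism is assigned from the rate data across substrate and inhibitor concentrations.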

SMILES	IC50 [2] [µM]	other results
CCCCC1=Cc2ccccc2P(=O)(OCC)O1 (centres undefined)	–	IC50 [1]: Not Active
CCCCC1=C(Cl)c2ccc(Cl)cc2P(=O)(OCC)O1 (centres undefined)	–	IC50 [1]: Not Active
CCOP1(=O)OC(c2ccc(OC)cc2)=C(I)c2ccc(Cl)cc21 (centres undefined)	26.2	–
CCc1ccc(C2=Cc3ccc(Cl)cc3P(=O)(O)O2)cc1	58.4	–
CCOP1(=O)OC(c2ccccc2)=C(Br)c2ccc(Cl)cc21 (centres undefined)	51.2	–
CCOP1(=O)OC(c2ccc(CC)cc2)=C(Cl)c2ccc(Cl)cc21 (centres undefined)	8.9	–
CCOP1(=O)OC(c2ccc(CC)cc2)=Cc2ccc(Cl)cc21 (centres undefined)	40.3	–
CCOP1(=O)OC(C2CC2)=C(Br)c2ccc(Cl)cc21 (centres undefined)	–	IC50 [1]: Not Active
CCOP1(=O)OC(c2ccc([N+](=O)[O-])cc2)=Cc2ccc(Cl)cc21 (centres undefined)	> 100	–
CCOP1(=O)OC(c2ccccc2)=C(I)c2ccc(OC)cc21 (centres undefined)	54.5	–
CCCCC1=Cc2ccccc2P(=O)(O)O1	62.6	–
CCOP1(=O)OC(C2CC2)=C(Br)c2ccc(OC)cc21 (centres undefined)	–	IC50 [1]: Not Active
CCOP1(=O)OC(c2ccccc2)=Cc2ccccc21 (centres undefined)	63.6	–
CCOP1(=O)OC(c2ccc(CC)cc2)=C(C#Cc2ccccc2)c2ccc(Cl)cc21 (centres undefined)	8.5	–
O=P1(O)OC(c2ccccc2)=C(Br)c2ccccc21	14.1	–
CCOP1(=O)OC(c2ccccc2)=C(Br)c2ccccc21 (centres undefined)	18.9	–
CCCCC1=C(I)c2ccccc2P(=O)(OCC)O1 (centres undefined)	–	IC50 [1]: Not Active
CCOP1(=O)OC(c2ccccc2)=C(Cl)c2ccc(OC)cc21 (centres undefined)	89.6	–
CCCCC1=C(Br)c2ccccc2P(=O)(OCC)O1 (centres undefined)	–	IC50 [1]: Not Active
CCOP1(=O)OC(c2ccccc2)=Cc2ccc(OC)cc21 (centres undefined)	77.4	–
CCOP1(=O)OC(c2ccccc2)=Cc2ccc(Cl)cc21 (centres undefined)	56.9	–
O=P1(O)OC(c2ccccc2)=C(Cl)c2ccccc21	1.9	Activity (Sus scrofa [3]): inactive; Activity (Sus scrofa [4]): Active; Ki [5]: 1400 nM
CCOP1(=O)OC(c2ccc(CC)cc2)=C(I)c2ccc(Cl)cc21 (centres undefined)	4.8	Activity (Sus scrofa [3]): inactive; Activity (Sus scrofa [4]): Active; Ki [5]: 4200 nM

SMILES	IC50 [2] [µM]	other results
CCOP1(=O)OC(c2ccccc2)=C(Cl)c2ccccc21 (centres undefined)	12.7	–
CCCCC1=C(Br)c2ccc(Cl)cc2P(=O)(OCC)O1 (centres undefined)	–	IC50 [1]: Not Active
CCOP1(=O)OC(c2ccccc2)=C(C#Cc2ccccc2)c2ccccc21 (centres undefined)	2.3	Activity (Sus scrofa [3]): inactive; Activity (Sus scrofa [4]): Active; Ki [5]: 1900 nM
CCOP1(=O)OC(c2ccccc2)=C(I)c2ccccc21 (centres undefined)	30.3	–
CCOP1(=O)OC(C2CC2)=C(Cl)c2ccc(OC)cc21 (centres undefined)	> 150	–
CCOP1(=O)OC(CO)=Cc2ccc(OC)cc21 (centres undefined)	79.4	–
CCOP1(=O)OC(C2CC2)=C(I)c2ccc(Cl)cc21 (centres undefined)	–	IC50 [1]: Not Active
CCOP1(=O)OC(C2CC2)=C(Cl)c2ccc(Cl)cc21 (centres undefined)	> 100	–
O=P1(O)OC(c2ccccc2)=C(Cl)c2ccc(Cl)cc21	14.6	–
CCCCC1=Cc2ccc(Cl)cc2P(=O)(OCC)O1 (centres undefined)	43.1	–
O=P1(O)OC(c2ccccc2)=Cc2ccc(Cl)cc21	38.7	–
O=P1(O)OC(c2ccccc2)=Cc2ccccc21	96.3	–
COc1ccc2c(c1)P(=O)(O)OC(c1ccccc1)=C2	102	–
CCCCC1=C(Cl)c2ccccc2P(=O)(OCC)O1 (centres undefined)	–	IC50 [1]: Not Active
CCOP1(=O)OC(c2ccccc2)=C(Cl)c2ccc(Cl)cc21 (centres undefined)	34.8	–
CCOP1(=O)OC(c2ccccc2)=C(I)c2ccc(Cl)cc21 (centres undefined)	47.9	–
COc1ccc2c(c1)P(=O)(O)OC(c1ccccc1)=C2Br	57.4	–
CCOP1(=O)OC(C2CC2)=Cc2ccc(Cl)cc21 (centres undefined)	–	IC50 [1]: Not Active
CCOP1(=O)OC(c2ccc(CC)cc2)=C(CC(=O)c2ccccc2)c2ccc(Cl)cc21 (centres undefined)	5.1	–
CCOP1(=O)OC(c2ccc(OC)cc2)=C(Br)c2ccc(Cl)cc21 (centres undefined)	47.9	–
CCOP1(=O)OC(c2ccc(CC)cc2)=C(Br)c2ccc(Cl)cc21 (centres undefined)	6.4	–
CCOP1(=O)OC(c2ccccc2)=C(Br)c2ccc(OC)cc21 (centres undefined)	34.4	–
